The values that follow come from ChEMBL document CHEMBL5634162, “Cyclohexylalanine-Containing α-Helical Amphipathic Peptide Targets Cardiolipin, Rescuing Mitochondrial Dysfunction in Kidney Injury” (J Med Chem, 2024).

The nature of series [1]: Drug localization in CCCP-damaged mitochondria of human HeLa cells at 100 nM incubated for 3 hrs by NAO probe based assay. In kind it is ADME. To be noted: 0.1 µM. A digest of the protocol:
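HeLa cells given TAMRA-labelled peptide 100 nM for 3 h and cardiolipin stained with NAO (100 nM, 1 h), with or without 20 μM CCCP for 30 min; LysoTracker 50 nM. Confocal images, Pearson r from five independent images (63×) per condition.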

The subject of series [2] is HeLa. The series can be described thus: Cytoprotective activity against CCCP-induced cell death in human HeLa cells assessed as increase in cell survival measured for 4 hrs by fluorescence based analysis. The class given is functional.
For the next series, the system named is Mitochondria. As to the kind of experiment: Inhibition of CCCP -induced mitochondrial ROS generation in human HeLa cells incubated for 190 mins followed by CCCP addition measured after 90 mins by MitoSOX probe based analysis. In kind it is functional. As to conditions: dose 5-20 nM. The gist of the method:
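HeLa cells seeded, stained 24 h later with MitoSOX 5 μM for 10 min, washed, HBSS, read on plate reader at 37 °C (Ex/Em 510/580 nm).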

The subject of series [3] is HeLa. The series can be described thus: Induction of CCCP-reduced ATP production in human HeLa cells incubated for 3 hrs followed by CCCP addition measured after 1 hr by luminescence based analysis. In kind it is functional, cell-based. To be noted: dose 5-20 nM, time 4.0 hrs. The gist of the method:
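Cellular ATP measured by luminescence with an ATP detection kit after peptide pretreatment.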

In series [4] the test system is HeLa. As to the kind of experiment: Induction of H2O2-reduced mitochondrial membrane potential in human HeLa cells incubated for 3 hrs followed by H2O2 addition for 1 hr by fluorescence based analysis. In kind it is functional, cell-based. To be noted: dose 10-30 nM, time 4.0 hrs. A digest of the protocol: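 HeLa cells given peptide 3 h then 1 mM H2O2 for 1 h; TMRE 600 nM for 15 min, washed, fluorescence read in HBSS at 37 °C (Ex/Em 525/575 nm).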

Series [5] is described as follows: Drug uptake in human HeLa cells at 100 nM incubated for 3 hrs in presence of M-beta-CD by FACS analysis. In kind it is ADME, cell-based. To be noted: 0.1 µM. A digest of the protocol:
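HeLa cells pretreated 30 min with the endocytosis inhibitor (methyl-β-cyclodextrin for cholesterol depletion), then given 100 nM TAMRA-labelled peptide for 3 h and analysed by FACS.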
A general note: Flow cytometry measures light scatter and fluorescence of single cells or particles in a stream.

A short description of series [6]: Drug localization in endosomes of human HeLa cells expressing endosome markers at 100 nM incubated for 3 hrs by GFP based analysis. In kind it is ADME, subcellular. To be noted: 0.1 µM. A digest of the protocol: (§1)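 HeLa cells expressing early-endosome GFP marker (16 h) given TAMRA-labelled peptide 100 nM for 3 h plus LysoTracker 50 nM; confocal imaging with Pearson correlation.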

Series [7] in a line: Drug localization in lysosomes of human HeLa cells expressing endosome markers at 100 nM incubated for 3 hrs by LysoTracker probe based analysis. In kind it is ADME, subcellular, Lysosome. As to conditions: 0.1 µM. A digest of the protocol: as §1
The test system of series [8] is Epithelial cell. As to the kind of experiment: Inhibition of H2O2-induced intracellular ROS level in human tubular epithelial cells at 20 to 60 nM pretreated for 3 hrs followed by H2O2 addition measured after 30 mins by H2DCFDA staining based analysis. In kind it is functional. To be noted: dose 20-60 nM. A digest of the protocol:
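hTECs seeded, 24 h later given peptide 3 h, then H2O2 1 mM for 30 min; H2DCFDA 25 μM for 30 min, washed, read in HBSS on plate reader at 37 °C (Ex/Em 485/535 nm).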

For series [9], the system named is Epithelial cell. As to the kind of experiment: Induction of antimycin A-reduced ATP production in human tubular epithelial cells at 10 to 20 nM incubated for 3 hrs followed by antimycin A addition by fluorescene based analysis. The class given is functional. As to conditions: dose 10-20 nM.
Series [10] relates to Epithelial cell. The series can be described thus: Reversal of H2O2-induced mitochondrial dysfunction in human tubular epithelial cells assessed as increase in OCR level measured for 40 to 60 mins by Seahorse assay. The class given is functional, cell-based. As to conditions: dose 10-50 nM, time 40-60 min. The gist of the method: (§2)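 hTECs were exposed to H2O2 with peptide at 10 or 50 nM (n = 6 per group), then run on a Seahorse XFe96. OCR was read after sequential 2 μM oligomycin, 1 μM FCCP, and 0.5 μM rotenone/antimycin A. ECAR was read after 10 mM glucose, 1 μM oligomycin and 50 mM 2-DG. Glycolytic proton efflux rate was taken as glycoATP production rate.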

Series [11] relates to Epithelial cell. As to the kind of experiment: Reversal of H2O2-induced mitochondrial dysfunction in human tubular epithelial cells assessed as increase in glycolytic PER level measured for 40 to 60 mins by Seahorse assay. To be noted: dose 10-50 nM, time 40-60 min. In kind it is functional, cell-based. A digest of the protocol:
as §2

The test system of series [12] is Mus musculus. The series can be described thus: Protection against colistin-induced nephrotoxicity in C57BL/6 mouse model assessed as reduction in acute tubular necrosis at 1 mg/kg, ip administered once every other day measured after 7 days by […] analysis. The class given is functional, organism-based. To be noted: time 7.0 day. A digest of the protocol: (§3)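 Male C57BL/6 mice, 7 weeks: colistin 20 mg/kg sc daily for 7 days, peptide 1 mg/kg ip once every other day, n = 5 per group. Day-7 kidney sections, citrate antigen retrieval, immunohistochemistry with HRP polymer secondary and hematoxylin counterstain; PAS and Masson's trichrome for damage.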

The test system of series [13] is Mus musculus. The series can be described thus: Protection against colistin-induced nephrotoxicity in C57BL/6 mouse model assessed as reduction in renal fibrosis at 1 mg/kg, ip administered once every other day measured after 7 days by […] analysis. As to conditions: time 7.0 day. The class given is functional, organism-based. A digest of the protocol: (§4)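 Seven-week-old male C57BL/6 mice got colistin 20 mg/kg SC daily for 7 days plus peptide 1 mg/kg intraperitoneally every other day; groups of n = 5 (control, colistin, colistin + peptide). Kidneys were taken at day 7. Cytochrome C was detected by immunohistochemistry (citrate antigen retrieval, HRP-polymer detection, hematoxylin counterstain). Sections were also stained with PAS and Masson's trichrome to score histologic damage and fibrosis.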

Series [14] relates to Mus musculus. The series can be described thus: Protection against colistin-induced nephrotoxicity in C57BL/6 mouse model assessed as reduction in 8-OHdG level at 1 mg/kg, ip administered once every other day measured after 7 days by IHC analysis. In kind it is functional, organism-based. To be noted: time 7.0 day. The gist of the method:
as §3

The subject of series [15] is Mus musculus. As to the kind of experiment: Protection against colistin-induced nephrotoxicity in C57BL/6 mouse model assessed as reduction in cyt C level at 1 mg/kg, ip administered once every other day measured after 7 days by IHC analysis. The class given is functional, organism-based. As to conditions: time 7.0 day. A digest of the protocol:
as §4

Series [16] concerns Epithelial cell. As to the kind of experiment: Reversal of H2O2-induced IL-1beta mRNA level in human tubular epithelial cells at 10 to 100 nM by qPCR analysis. In kind it is functional, cell-based. To be noted: dose 10-100 nM. (In general: Quantitative PCR measures a nucleic acid by following its amplification.)
Series [17] relates to Mus musculus. The series can be described thus: Protection against […] C57BL/6 mouse model assessed as reduction in serum BUN level at 1 mg/kg, ip administered thrice a week prior to induction of bilateral ischemia-reperfusion injury measured after 6 days. In kind it is functional, organism-based. As to conditions: time 6.0 day.
For series [18], the system named is Mus musculus. The series can be described thus: Protection against […] C57BL/6 mouse model assessed as reduction in inflammatory cell infiltration at 1 mg/kg, ip administered thrice a week prior to induction of bilateral ischemia-reperfusion injury measured after 6 days by IHC analysis. In kind it is functional, organism-based. To be noted: time 6.0 day.

Series [19] deals with Mus musculus. The series can be described thus: Protection against […] C57BL/6 mouse model assessed as decrease in cyt C level at 1 mg/kg, ip administered thrice a week prior to induction of bilateral ischemia-reperfusion injury measured after 6 days by IHC analysis. As to conditions: time 6.0 day. In kind it is functional, organism-based.
Series [20] concerns Mus musculus. The series can be described thus: Protection against […] C57BL/6 mouse model assessed as decrease in NGAL level at 1 mg/kg, ip administered thrice a week prior to induction of bilateral ischemia-reperfusion injury measured after 6 days by Western blot analysis. In kind it is functional, organism-based. As to conditions: time 6.0 day.

Series [21] relates to Mus musculus. As to the kind of experiment: Protection against […] C57BL/6 mouse model assessed as decrease in serum BUN level at 1 mg/kg, ip measured after 23 hrs. In kind it is functional, organism-based.
Series [22] relates to Mus musculus. As to the kind of experiment: Protection against […] C57BL/6 mouse model assessed as decrease in serum creatinine level at 1 mg/kg, ip measured after 23 hrs. In kind it is functional, organism-based.

Calls of active or inactive are those of the source. The rule behind the calls is not given here. Where a SMILES comes first, the peptide text is derived from it. Bridges are numbered along the chain shown (N, C = ends). Roman numbers before positions name the chains, in order. [ ]: non-standard residue; d: D form. The star is where a group is joined. 5TAMRA = CN(C)c1ccc2c(c1)Oc1cc(N(C)C)ccc1C21OC(=O)c2cc(C(=O)*)ccc21; Cha = N[C@@H](CC1CCCCC1)C(=O)O

Take `CC(=O)N[C@@H](CC1CCCCC1)C(=O)N[C@H]1CSSC[C@@H](C(=O)N[C@@H](CCCNC(=N)N)C(N)=O)NC(=O)[C@H](CC2CCCCC2)NC(=O)[C@H](CCCNC(=N)N)NC(=O)[C@H](CCCNC(=N)N)NC(=O)[C@H](CC2CCCCC2)NC(=O)[C@H](CC(C)C)NC(=O)[C@H](CCCNC(=N)N)NC(=O)[C@@H](NC(=O)[C@H](CC2CCCCC2)NC(=O)c2ccc3c(c2)C(=O)OC32c3ccc(N(C)C)cc3Oc3cc(N(C)C)ccc32)CSSC[C@@H](C(=O)N[C@@H](CCCNC(=N)N)C(N)=O)NC(=O)[C@H](CC2CCCCC2)NC(=O)[C@H](CCCNC(=N)N)NC(=O)[C@H](CCCNC(=N)N)NC(=O)[C@H](CC2CCCCC2)NC(=O)[C@H](CC(C)C)NC(=O)[C@H](CCCNC(=N)N)NC1=O` (I: Ac-[Cha]CRL[Cha]RR[Cha]CR-NH2 / II: 5TAMRA-[Cha]CRL[Cha]RR[Cha]CR-NH2; disulfide I:2-II:9, I:9-II:2): the Drug uptake result was “Active” in series [1], “Not Active” in [5], “Not Active” in [6] and “Active” in [7]. In addition, the result in the series on HeLa [2], in the series on Epithelial cell [9], in the series on Mus musculus [12], in the series on Mus musculus [13], with Mus musculus [14] and in the series on Mus musculus [15] was Active. The outcome in the series on Epithelial cell [16], in the series on Mus musculus [17], in the series on Mus musculus [18], in the series with Mus musculus [19], in the series with Mus musculus [20] and in the series with Mus musculus [21] was Active. In addition, the result with Mus musculus [22] was Active. In the series with Mitochondria, the inhibition entry is “Dose-Dependent Effect”. Also, the Activity entry with HeLa [3], in the series with HeLa [4], in the series on Epithelial cell [10] and in the series on Epithelial cell [11] was “Dose-Dependent Effect” each time. Further, in the series with Epithelial cell [8], the inhibition result is “Active”.
